System: MZ2-MEL.61 cells (D-) expressing HLA-A1
Experiment: Peptide sensitization assay
Format: cell-based, human
Conditions: CTL clone 20/38
Outline: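 Target cells (MZ2-MEL.61, antigen-loss D− variant, HLA-A1+) were 51Cr-labelled for 1 h at 37°C and washed extensively. 1,000 cells/well were preincubated 30 min at 37°C with various concentrations of synthetic test peptide (>90% HPLC purity; stock in 0.02 M PBS). CTL 20/38 were then added in equal volume at E/T 10:1. Chromium release was read after 4 h at 37°C. D+ and D− MZ2-MEL cells without peptide served as reference.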

In the case of EVDPIGHVY [MAGE-6 derived peptide], the “Recognition by the anti-MZ2-D CTL clone” value was “not recognized”.

— PMC2191409 (The Journal of Experimental Medicine, 1994)
